Measurements published in ChEMBL document CHEMBL4414552, “Homotrimerization Approach in the Design of Thrombospondin-1 Mimetic Peptides with Improved Potency in Triggering Regulated Cell Death of Cancer Cells” (J Med Chem, 2019).
Activity calls are given as the source filed them. No cut-off for these calls is given here. Square brackets hold non-standard residues; d marks the D form. Peptide text beside a SMILES is read from it. NMeR = CN[C@@H](CCCNC(=N)N)C(=O)O

Assays:
MEC1 [1] = experiment: Cytotoxicity against human MEC1 cells assessed as induction of cell death at 200 uM after 6 hrs by annexin V/propidium iodide staining based flow cytometric analysis relative to control; assay type: functional
[2] = biological target: T1, Leukocyte surface antigen CD47 (Homo sapiens, UniProt Q08722); experiment: Binding affinity to CD47 in biotinylated human MEC1 cell membranes by biolayer interferometry
T1 sequence (Q08722 whole entry): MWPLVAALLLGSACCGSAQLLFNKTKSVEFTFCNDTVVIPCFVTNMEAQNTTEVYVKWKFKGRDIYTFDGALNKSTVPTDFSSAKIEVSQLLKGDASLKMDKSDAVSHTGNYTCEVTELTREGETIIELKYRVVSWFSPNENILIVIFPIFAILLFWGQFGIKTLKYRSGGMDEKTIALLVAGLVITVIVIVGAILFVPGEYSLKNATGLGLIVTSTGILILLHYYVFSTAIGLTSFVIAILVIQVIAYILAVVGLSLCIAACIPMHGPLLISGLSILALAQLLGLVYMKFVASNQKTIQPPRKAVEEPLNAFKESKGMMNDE
In short: (§1)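 Biotinylated membrane preparations from MEC-1 cells were loaded onto SuperStreptavidin biosensors. Binding was measured by bilayer interferometry (Octet RED96) in PBS with 0.2% BSA and 1% DMSO at 30 °C. Affinities are given as apparent Kd estimates.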

MEC1 [3] = experiment: Cytotoxicity against human MEC1 cells assessed as induction of cell death at 300 uM after 6 hrs by annexin V/propidium iodide staining based flow cytometric analysis relative to control; assay type: functional
[4] = biological target: T1, Leukocyte surface antigen CD47; experiment: Binding affinity to CD47 in biotinylated human MEC1 cell membranes at 300 uM by biolayer interferometry; in short: as §1

## CSCC[C@H](NC(=O)[C@@H](NC(=O)[C@@H](NC(=O)[C@H](Cc1ccc(O)cc1)NC(=O)[C@H](Cc1ccccc1)NC(=O)[C@H](CCCNC(=N)N)N(C)C(=O)[C@H](N)CCCCN)C(C)C)C(C)C)C(=O)N[C@@H](Cc1c[nH]c2ccccc12)C(=O)N[C@@H](CCCCN)C(=O)N[C@H](CCCCN)C(=O)O
MEC1 [1]
  Activity: 54%
[2]
  Kd: 21 µM

## CC(C)[C@H](NC(=O)[C@H](Cc1ccc(O)cc1)NC(=O)[C@H](Cc1ccccc1)NC(=O)[C@H](CCCNC(=N)N)N(C)C(=O)[C@H](N)CCCCN)C(=O)N[C@H](C(=O)N[C@@H](Cc1ccc(O)cc1)C(=O)N[C@@H](Cc1c[nH]c2ccccc12)C(=O)N[C@@H](CCCCN)C(=O)N[C@H](CCCCN)C(=O)O)C(C)C
MEC1 [1]
  Activity: 19%
[2]
  Kd: 13 µM

## CC(C)C[C@H](NC(=O)[C@@H](NC(=O)[C@@H](NC(=O)[C@H](Cc1ccc(O)cc1)NC(=O)[C@H](Cc1ccccc1)NC(=O)[C@H](CCCNC(=N)N)N(C)C(=O)[C@H](N)CCCCN)C(C)C)C(C)C)C(=O)N[C@@H](Cc1c[nH]c2ccccc12)C(=O)N[C@@H](CCCCN)C(=O)N[C@H](CCCCN)C(=O)O (H-[dK][NMeR]FYVVLWK[dK]-OH)
MEC1 [1]
  Activity: 26%
[2]
  Kd: 15 µM

## CSCC[C@H](NC(=O)[C@@H](NC(=O)[C@@H](NC(=O)[C@H](Cc1ccc(O)cc1)NC(=O)[C@H](Cc1ccccc1)NC(=O)[C@H](CCCNC(=N)N)NC(=O)[C@H](N)CCCCN)C(C)C)C(C)C)C(=O)N[C@@H](Cc1c[nH]c2ccccc12)C(=O)N(C)[C@@H](CCCCN)C(=O)N[C@H](CCCCN)C(=O)O
MEC1 [1]
  Activity: 20%
[2]
  Kd: 48 µM

## H-KWVKYRVMFK-OH
MEC1 [3]
  Activity: inactive
[4]
  Activity: inactive
MEC1 [1]
  Activity: inactive
[2]
  Activity: inactive

## CSCC[C@@H](C(=O)N[C@@H](Cc1c[nH]c2ccccc12)C(=O)N[C@@H](CCCCN)C(=O)N[C@H](CCCCN)C(=O)O)N(C)C(=O)[C@@H](NC(=O)[C@@H](NC(=O)[C@H](Cc1ccc(O)cc1)NC(=O)[C@H](Cc1ccccc1)NC(=O)[C@H](CCCNC(=N)N)NC(=O)[C@H](N)CCCCN)C(C)C)C(C)C
MEC1 [1]
  Activity: 11%

## CC[C@H](C)[C@H](NC(=O)[C@@H](NC(=O)[C@@H](NC(=O)[C@H](Cc1ccc(O)cc1)NC(=O)[C@H](Cc1ccccc1)NC(=O)[C@H](CCCNC(=N)N)N(C)C(=O)[C@H](N)CCCCN)C(C)C)C(C)C)C(=O)N[C@@H](Cc1c[nH]c2ccccc12)C(=O)N[C@@H](CCCCN)C(=O)N[C@H](CCCCN)C(=O)O
MEC1 [1]
  Activity: 25%
[2]
  Kd: 17 µM
